Columns and labels:
HEp-2 = test: Cytotoxicity against Hep2 cell at 50 uM; assay type: functional, cell-based; details: Homo sapiens
How it was run: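 Run alongside the whole-cell antiviral XTT assay, without virus, to measure compound toxicity to the cells. The read-out is XTT.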

[1] = test system: Respiratory syncytial virus; test: Antiviral activity against RSV RSS in Hep2 cells by whole cell XTT assay; assay type: functional, organism-based; details: human respiratory syncytial virus, HEp-2
How it was run: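 Primary whole-cell assay with XTT read-out of infected cells. Parallel cultures without virus were run to measure compound cytotoxicity. IC50 values were derived.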

Rattus norvegicus [2] = test: Volume of distribution in Sprague-Dawley rat at 2 mg/kg, po; assay type: ADME, organism-based; design: dose 2 mg/kg, route oral; details: in vivo
[3] = test system: Respiratory syncytial virus; test: Antiviral activity against RSV Long in Hep2 cells by plaque assay; assay type: functional, organism-based; details: human respiratory syncytial virus, HEp-2
[4] = Tmax in Sprague-Dawley rat at 2 mg/kg, po; assay type: ADME, organism-based; design: dose 2 mg/kg, route oral; details: in vivo
[5] = Cmax in Sprague-Dawley rat at 2 mg/kg, po; assay type: ADME, organism-based; design: dose 2 mg/kg, route oral; details: in vivo
[6] = test system: Respiratory syncytial virus; test: Antiviral activity against RSV B in Hep2 cells by ELISA; assay type: functional, organism-based; details: human respiratory syncytial virus, HEp-2
[7] = test system: Respiratory syncytial virus; test: Antiviral activity against RSV A2 in Hep2 cells by plaque assay; assay type: functional, organism-based; details: human respiratory syncytial virus, A2, HEp-2
[8] = Oral bioavailability in Sprague-Dawley rat at 2 mg/kg, po; assay type: ADME, organism-based; details: in vivo
[9] = Half life in Sprague-Dawley rat at 2 mg/kg, po; assay type: ADME, organism-based; design: dose 2 mg/kg, route oral; details: in vivo
[10] = test system: Respiratory syncytial virus; test: Antiviral activity against RSV RSS in Hep2 cells by plaque assay; assay type: functional, organism-based; details: human respiratory syncytial virus, HEp-2
[11] = Half life in Sprague-Dawley rat at 2 mg/kg, iv; assay type: ADME, organism-based; design: dose 2 mg/kg, route intravenous; details: in vivo
[12] = Tmax in Sprague-Dawley rat at 2 mg/kg, iv; assay type: ADME, organism-based; design: dose 2 mg/kg, route intravenous; details: in vivo
[13] = Cmax in Sprague-Dawley rat at 2 mg/kg, iv; assay type: ADME, organism-based; design: dose 2 mg/kg, route intravenous; details: in vivo
[14] = test system: Respiratory syncytial virus; test: Antiviral activity against RSV RSS in Hep2 cells by ELISA; assay type: functional, organism-based; details: human respiratory syncytial virus, HEp-2
[15] = test system: Respiratory syncytial virus; test: Antiviral activity against RSV Long in Hep2 cells by ELISA; assay type: functional, organism-based; details: human respiratory syncytial virus, HEp-2
[16] = Volume of distribution in Sprague-Dawley rat at 2 mg/kg, iv; assay type: ADME, organism-based; design: dose 2 mg/kg, route intravenous; details: in vivo, read-out: Vdss
[17] = test system: Respiratory syncytial virus; test: Antiviral activity against RSV B in Hep2 cells by plaque assay; assay type: functional, organism-based; details: human respiratory syncytial virus, HEp-2
[18] = Cmax in Sprague-Dawley rat at 20 mg/kg, po; assay type: ADME, organism-based; design: dose 20 mg/kg, route oral; details: in vivo
Rattus norvegicus [19] = test: Volume of distribution in Sprague-Dawley rat at 20 mg/kg, po; assay type: ADME, organism-based; design: dose 20 mg/kg, route oral; details: in vivo
[20] = Half life in Sprague-Dawley rat at 20 mg/kg, po; assay type: ADME, organism-based; design: dose 20 mg/kg, route oral; details: in vivo
[21] = Apparent oral clearance in Sprague-Dawley rat at 20 mg/kg, po; assay type: ADME, organism-based; design: dose 20 mg/kg, route oral; details: in vivo
[22] = Tmax in Sprague-Dawley rat at 20 mg/kg, po; assay type: ADME, organism-based; design: dose 20 mg/kg, route oral; details: in vivo

Row | SMILES | Activity (HEp-2) | IC50 [1] [µM] | further results
1 | Cc1cc(C(=O)NC2N=C(c3ccccc3)c3ccccc3NC2=O)oc1C (configuration not stated) | Not toxic | 2.8 | 
2 | COc1ccc(CNC2N=C(c3ccccc3)c3ccccc3NC2=O)cc1 (configuration not stated) | Not toxic |  | 
3 | O=C(Nc1ccccc1F)NC1N=C(c2ccccc2)c2ccccc2NC1=O (configuration not stated) | Not toxic | 3.3 | Vdss (Rattus norvegicus [2]): 7.5 L/kg; IC50 [3]: 2200 nM; Tmax [4]: 2.6 h; Cmax [5]: 386 ng/mL; IC50 [6]: 1900 nM; IC50 [7]: 2800 nM; bioavailability [8]: 76%; half-life [9]: 486 min; IC50 [10]: 3000 nM; half-life [11]: 222 min; Tmax [12]: 4.8 min; Cmax [13]: 1530 ng/mL; IC50 [14]: 2700 nM; IC50 [15]: 2500 nM; Vd [16]: 2.5 L/kg; IC50 [17]: 750 nM
4 | O=C(NC1N=C(c2ccccc2)c2ccccc2NC1=O)c1ccc(N2CCOCC2)cc1Cl (configuration not stated) | Not toxic | 3.4 | 
5 | O=C(NC1N=C(c2ccccc2)c2ccc(Cl)cc2NC1=O)c1cccs1 (configuration not stated) | Not toxic | 26.7 | 
6 | O=C(NC1N=C(c2ccccc2)c2ccccc2NC1=O)c1ccco1 (configuration not stated) | Not toxic | 3.2 | 
7 | COc1ccc(C(=O)NC2N=C(C)c3ccccc3NC2=O)cc1 (configuration not stated) | Not toxic | > 50 | 
8 | CCOc1ccccc1C(=O)NC1N=C(c2ccccc2)c2ccccc2NC1=O (configuration not stated) | Not toxic | 3.6 | 
9 | O=C(NC1N=C(c2ccccc2)c2ccccc2NC1=O)C1CCCCC1 (configuration not stated) | Not toxic |  | 
10 | O=C(NC1N=C(c2ccccc2F)c2cc(Cl)ccc2NC1=O)c1ccco1 (configuration not stated) | Not toxic | 41.3 | 
11 | COc1cc([N+](=O)[O-])ccc1C(=O)NC1N=C(c2ccccc2)c2ccccc2N(C)C1=O (configuration not stated) | Not toxic | > 50 | 
12 | COc1ccccc1C(=O)NC1N=C(c2ccc(F)cc2)c2ccccc2NC1=O (configuration not stated) | Not toxic | 16.5 | 
13 | O=C(Nc1ccccc1F)NC1N=C(C2CCCCC2)c2ccccc2NC1=O (configuration not stated) | Not toxic | > 50 | 
14 | CN1CCN(C(=O)NC2N=C(c3ccccc3)c3ccccc3NC2=O)CC1 (configuration not stated) | Not toxic | 9.3 | 
15 | O=C(NC1N=C(C2CCCCC2)c2ccccc2NC1=O)c1ccco1 (configuration not stated) | Not toxic | > 50 | 
16 | O=C(Nc1ccccc1F)OC1N=C(c2ccccc2)c2ccccc2NC1=O (configuration not stated) | Not toxic | 16.1 | 
17 | CC(C)(C)C(=O)NC1N=C(c2ccccc2)c2ccccc2NC1=O (configuration not stated) | Not toxic | 16.7 | 
18 | O=C(NC1N=C(c2ccccc2)c2ccccc2NC1=O)c1cccc(OC(F)(F)F)c1 (configuration not stated) | Not toxic | 14.6 | 
19 | COc1cccc(C2=NC(NC(=O)c3ccccc3OC)C(=O)Nc3ccccc32)c1 (configuration not stated) | Not toxic | > 50 | 
20 | CCCOc1ccccc1C(=O)NC1N=C(c2ccccc2)c2ccccc2NC1=O (configuration not stated) | Not toxic | 40.2 | 
21 | COc1ccccc1CNC1N=C(c2ccccc2)c2ccccc2NC1=O (configuration not stated) | Not toxic | 27.3 | 
22 | COc1ccc(C(=O)NC2N=C(c3ccccc3)c3ccccc3NC2=O)c(OC)c1 (configuration not stated) | Not toxic | 2.1 | 
23 | O=C(NC1N=C(c2ccc(C(F)(F)F)cc2)c2ccccc2NC1=O)c1ccco1 (configuration not stated) | Not toxic | > 50 | 
24 | COc1cc([N+](=O)[O-])ccc1C(=O)NC1N=C(c2ccccc2)c2ccccc2NC1=O (configuration not stated) | Not toxic |  | Cmax [18]: 1670 ng/mL; IC50 [3]: 900 nM; IC50 [6]: 1300 nM; Vdss (Rattus norvegicus [19]): 9.8 L/kg; half-life [20]: 348 min; IC50 [10]: 1800 nM; CL/F [21]: 18.8 mL/min/kg; Tmax [22]: 3 h; IC50 [14]: 2500 nM; IC50 [15]: 1200 nM; IC50 [17]: < 300 nM
25 | COc1cc([N+](=O)[O-])ccc1C(=O)N(C)C1N=C(c2ccccc2)c2ccccc2NC1=O (configuration not stated) | Not toxic | 25.1 | 
26 | O=C(NC1N=C(c2ccccc2)c2ccccc2NC1=O)c1ccccc1OC(F)(F)F (configuration not stated) | Not toxic | 14.4 | 
27 | O=C(NC1N=C(c2cccc(Cl)c2)c2ccccc2NC1=O)c1ccco1 (configuration not stated) | Not toxic | 6.9 | 
28 | COc1ccc(C2=NC(NC(=O)c3ccccc3OC)C(=O)Nc3ccccc32)cc1 (configuration not stated) | Not toxic | > 50 | 
29 | O=C(NC1N=C(c2ccccc2)c2ccccc2NC1=O)c1ccc([N+](=O)[O-])cc1 (configuration not stated) | Not toxic | 6.7 | 

— ChEMBL document CHEMBL1146087, “1,4-Benzodiazepines as inhibitors of respiratory syncytial virus” (J Med Chem, 2006)
